Compound activity: PubChem BioAssay, several laboratories
Compounds with a hit are over-represented: about 1.8% of the library has one in this group of screens.
CAL PDZ FP-1 – human CAL PDZ-peptide interaction inhibition. hit rate 0.02% among 330,000. purified CAL PDZ, TMR-peptide fluorescence polarization, 1 h. Q9HD26. inhibition, % at 20 µM. AID 504414;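 active = highest replicate inhibition of at least 40%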;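 note: plate controls were DMSO neutral control wells for no effect and unlabeled competitor peptide control wells for full effect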
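Test system: tagged CAL PDZ domain / Buffer or medium: sodium phosphate/NaCl buffer pH 7.4 with TCEP, IgG, Thesit / Reagent: TMR-labelled reporter peptide T*-PRC34 bound in PDZ groove / Compound dosing: single point, 20 µM / Schedule: 1 h incubation at room temperature before polarization reading / Technique: fluorescence polarization (mP) / Benchmarks: unlabelled peptide, DMSO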
Tn6 DDE FP – inhibitors of Tn6 peptide binding to human fibrin DD(E); P02675; Fibrin DD(E) TRITC-Tn6 fluorescence polarization displacement; inhibition, % at 8.3 µM; hit rate 0.21% among 370,000; AID 720509;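 active = inhibition above a per-campaign cutoff: mean of compounds within control limits plus 3 SD, cut at about 15% in these data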;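 note: 0% = median of all compound wells on the plate and 100% = blocking peptide control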
Target sequence (P02675 whole entry, looked up): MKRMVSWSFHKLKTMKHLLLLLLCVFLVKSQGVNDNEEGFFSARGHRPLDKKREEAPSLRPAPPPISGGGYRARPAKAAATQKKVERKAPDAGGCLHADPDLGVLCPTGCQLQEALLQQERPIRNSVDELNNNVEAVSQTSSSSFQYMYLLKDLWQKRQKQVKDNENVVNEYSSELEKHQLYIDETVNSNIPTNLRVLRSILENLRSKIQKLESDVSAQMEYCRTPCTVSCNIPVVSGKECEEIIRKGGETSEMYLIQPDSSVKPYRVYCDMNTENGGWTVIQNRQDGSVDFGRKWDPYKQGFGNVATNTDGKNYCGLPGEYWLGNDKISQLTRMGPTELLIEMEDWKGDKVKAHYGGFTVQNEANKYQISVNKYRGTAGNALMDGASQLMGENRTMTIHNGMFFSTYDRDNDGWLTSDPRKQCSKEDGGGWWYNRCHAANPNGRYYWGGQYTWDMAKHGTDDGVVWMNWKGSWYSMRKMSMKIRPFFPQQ
ARNT-TACC3 inh – disruptors of human ARNT/TACC3 interaction; Q9Y6A5; AlphaScreen His-ARNT PAS-B/GST-TACC3 binding, luminescence; TACC3 fragment carries E629A point mutation; inhibition, % at 9.99 µM; hit rate 0.66% among 390,000; AID 623870;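 active = mean inhibition of replicates at least 50% and at least half of replicates each reaching 50%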;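 note: 0% = complete ARNT plus TACC3 wells and 100% = ARNT alone without TACC3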
GRK2 inh – human GRK2 inhibition via aptamer displacement | P25098 | bead flow cytometry, FAM-aptamer displacement from GRK2 | inhibition of aptamer binding, % at 10 µM | hit rate 0.59% among 330,000;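 active = inhibition of aptamer binding above 40%, roughly 3 SD of noise, on plates passing a quality check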;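 note: median bead fluorescence of bound FAM aptamer so fluorescent compounds give negative values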
CAL PDZ FP-2 – CAL PDZ (human) peptide binding inhibition. AID 602252. Q9HD26. inhibition, % at 24.9 µM. hit rate 0.92% among 300,000. purified CAL PDZ, TMR-peptide fluorescence polarization, 1 h;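 active = mean inhibition of at least 30% with at least half of replicates also reaching 30%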;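 note: 0% = DMSO neutral control and 100% = excess unlabeled competitor peptide PRC23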
DDE Tn7 FP inh – DD(E)-Tn7 binding inhibition, primary FP screen | FP displacement of FITC-Tn7 peptide from fibrin DD(E); 0% = median of compound wells per plate | AID 720508 | hit rate 0.13% among 370,000 | inhibition, % at 8.3 µM | P02675;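 active = inhibition above the mean of compounds falling within the control limits plus 3 SD of them, cut at about 14% in these data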;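 note: 0% = plate median of compound wells and 100% = 10 µM Aha-Tn7 peptide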
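Assay system: human fibrin DD(E). Input: DD(E) 2 µM final. Medium: Tris buffer with calcium and detergent, pH 7.8. Compound dosing: single point at 8.3 µM. Timing: 10 min plus 3 h, room temperature. Technique: fluorescence polarization of the labelled Tn7 tracer. Read-out: percent inhibition. Replicates: singlicate testing.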
ARNT Alpha ctr-1 – interferes with AlphaScreen signal, flagging false ARNT-TACC3 hits; shares compounds with ARNT-TACC3 inh; His-ARNT PASB-GST AlphaScreen artifact counter-screen, luminescence; AC50, µM (titrated, usually from 68 µM), for the others: top-dose activity change, negative = signal decrease; hit rate 50% among 1,200;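 active = every separate test run was called active for a drop in luminescence, with AC50 within twice the top valid dose, actives reach about 71 µM in these data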
ARNT Alpha ctr-2 – AlphaScreen artifact flagged for ARNT-TACC3 inhibitors | shares compounds with ARNT-TACC3 inh | Dual-tagged His-ARNT PASB-GST AlphaScreen artifact counter-screen | AID 720564 | hit rate 70% among 45 | AC50, µM;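 active = luminescence drop, with half-maximal potency fitted within twice the sample's top valid dose, cut at about 70 µM in these data; inactive = the rest, including signal moving the wrong way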
The depositor's hits bear a star; . = no result shown; [ ] = remark or other dose.

SMILES | CAL PDZ FP-1 | Tn6 DDE FP | ARNT-TACC3 inh | GRK2 inh | CAL PDZ FP-2 | DDE Tn7 FP inh | ARNT Alpha ctr-1 | others
O=S(=O)(N[C@H]1CC[C@H](CCn2cc(-c3ccccn3)nn2)O[C@@H]1CO)c1cccc(F)c1 | . | . | 78.5* | . | . | . | 34.2µM*
O=C(NC1CCc2ccccc2C1)c1cc(-c2ccccc2)on1 (stereo not drawn) | . | . | . | . | . | . | -1.8%[38 µM]
NNc1nnc(-c2ccccc2)c(-c2ccccc2)n1 | 0.2 | 3.9 | 52.3* | 4.0 | -1.3 | -2.4 | 50.5µM*
C[C@@H]1CN([C@H](C)CO)C(=O)CCCn2nncc2CO[C@@H]1CN(C)CC1CC1 | . | . | -12.8 | . | . | . | .
N#CC1=C(N)Oc2c(ccc3cccnc23)C1c1cccnc1 (stereo not drawn) | -1.3 | 0.7 | 54.6* | 5.0 | -1.5 | -7.8 | 41.4µM*
C[C@H]1CN([C@@H](C)CO)C(=O)c2cc(NS(=O)(=O)c3cn(C)cn3)ccc2O[C@@H]1CN(C)Cc1ccc(Cl)c(Cl)c1 | . | . | -2.9 | . | . | . | .
Oc1cc(NCCN2CCOCC2)cc2cccnc12 | 0.9 | 2.5 | 58.6* | 0.0 | 0.5 | 2.0 | 11.1µM*
O=C(CSc1ccc(-c2ccccn2)nn1)NC1CCCCC1 | -0.6 | 4.1 | 54.9* | 1.0 | -1.7 | 1.9 | 25.6µM* | ARNT Alpha ctr-2=19.8*
COc1ccccc1-c1cccc(-c2nc(C(=O)N3CCCCC3)cc3c2[C@@H](CCO)N(S(=O)C(C)(C)C)C3)c1 (stereo partly drawn) | . | -1.0 | . | . | . | -1.0 | .
C/C=C/c1ccc([C@H]2[C@@H](CO)N(Cc3ccccn3)[C@H]2CNC(C)=O)cc1 | . | . | 29.9* | . | . | . | -21.7%[38 µM]
Cc1nnc(NC(=O)CSc2nnc(CNC(=O)c3ccc(F)cc3)o2)s1 | 0.3 | -0.8 | 46.5* | 1.0 | -1.5 | -7.5 | -8.0%
O=C(NC1Cc2ccccc2C1)c1cc(-c2ccccc2)on1 | . | . | . | . | . | . | 1.3%[38 µM]
O=C(NCCCn1ccnc1)C(=O)NCC1OCCN1S(=O)(=O)c1ccc(Cl)cc1 (stereo not drawn) | -0.7 | -1.4 | 57.5* | 0.0 | . | 1.6 | 70.1µM*
C#CCOCCOCCOCCNc1nc(N2CCN(C(=O)[C@H](CCCCN)n3cc([C@@H](N)CC(N)=O)nn3)CC2)nc(N2CCN(C(=O)[C@H](CCCCN)n3cc([C@@H](N)CC(N)=O)nn3)CC2)n1 | -0.6 | -3.0 | 59.8* | 0.0 | -3.7 | 4.9 | -2.7%
CCOc1ccc(/C=N/Nc2ccccn2)cc1OC | -0.6 | 9.3 | 10.3 | 0.0 | 29.7 | -1.9 | .
c1ccc(CNc2nc(-c3ccccc3)nc3ccccc23)cc1 | 1.7 | -1.3 | -8.8 | 13.0 | 1.2 | 1.0 | .
Cc1noc(C)c1NC(=O)Nc1ccc2c(c1)CC(=O)N([C@H](C)CO)C[C@@H](C)[C@H](CN(C)Cc1ccc3c(c1)OCO3)O2 | . | . | -3.7 | . | . | . | .
O=C(NCc1ccccn1)c1c(-c2ccccc2)sc2ccccc12 | 0.3 | -2.1 | 58.9* | 2.0 | -5.2 | 1.2 | -17.3%
C[C@H](CO)N1C[C@H](C)[C@H](CN(C)C(=O)Nc2ccccc2)Oc2c(NC(=O)C3CC3)cccc2C1=O | . | . | -19.5 | . | . | . | .
O=C(CSc1ccc(-c2ccccn2)nn1)NCc1ccccc1 | -1.3 | 9.4 | 102.1* | 1.0 | -0.4 | 4.8 | 41.1µM*
Cc1ccoc1C(=O)NCCCNC(=O)c1occc1C | -3.7 | -0.2 | 56.2* | 10.0 | -2.6 | 2.5 | -7.1%
O=C(O)C[C@@H]1C[C@H]2c3cc(NC(=O)c4ccc5c(c4)OCO5)ccc3O[C@H]2[C@@H](CO)O1 | . | . | 4.5 | . | . | . | .
COc1cc(NCCCCC(C)N)c2nccc(C)c2c1 (stereo not drawn) | . | 0.7 | . | . | . | -0.4 | .
Cc1ccc(C)c(NC(=O)CSc2n[nH]c(-c3ccccn3)n2)c1 | -0.3 | 2.3 | 76.5* | 0.0 | . | 1.3 | 10.4µM*
O=C(COC(=O)c1ccc(O)cc1O)Nc1nnc(-c2ccccc2)o1 | -3.6 | -6.0 | 60.4* | 8.0 | -4.3 | -7.1 | 47µM*
SMILES | CAL PDZ FP-1 | Tn6 DDE FP | ARNT-TACC3 inh | GRK2 inh | CAL PDZ FP-2 | DDE Tn7 FP inh | ARNT Alpha ctr-1 | others
c1ccc(-c2noc(-c3ccco3)n2)nc1 | -1.8 | 5.4 | . | 0.0 | -4.7 | -2.4 | .
O=S(=O)(N[C@@H]1CC[C@@H](CCn2cc(-c3ccccn3)nn2)O[C@@H]1CO)c1cccc(F)c1 | . | . | 94.1* | . | . | . | 46.7µM*
O=C(C1CCC1)N1CCCCN2[C@@H](CO)[C@H](c3ccc(-c4cccc(F)c4)cc3)[C@@H]2C1 | . | . | 10.4 | . | . | . | .
O=C(C[C@H]1CC[C@@H]2[C@H](COC[C@H](O)CN2Cc2ccc(F)cc2)O1)NCc1ccccc1Cl | . | . | 3.8 | . | . | . | .
Cc1ccc(C(=O)N2CCN(c3ccccn3)CC2)cc1C | 9.4 | -1.9 | -2.0 | 0.0 | -2.4 | 8.7 | .
NC(=O)CC(NC(=O)c1ccccc1)c1ccc(NCc2ccccn2)c([N+](=O)[O-])c1 (stereo not drawn) | 0.1 | -0.7 | 65.2* | 0.0 | -2.5 | -5.0 | -13.1%
O=C(NCc1ccccc1Cl)C1CCN(C(=O)c2ccc(F)cc2)CC1 | . | 1.6 | . | . | . | 1.6 | .
CCOc1ccc2nc(NC3=NC(C)(C)C=C(C)N3)nc(C)c2c1 | -2.5 | 10.0 | 16.8 | 0.0 | 5.8 | 0.6 | .
C(=N\Nc1nn[nH]n1)/c1ccccc1 | 0.5 | -1.7 | 7.6 | 2.0 | -1.1 | -4.7 | .
O=C(Nc1nc(-c2ccccn2)cs1)c1ccc(F)c(S(=O)(=O)N2CCOCC2)c1 | -0.2 | -5.9 | 68.2* | 2.0 | 9.2 | -4.3 | 9.01µM*
COc1ccccc1-c1nnc(NC(=O)CCS(=O)(=O)c2ccc(F)cc2)o1 | . | 3.8 | . | . | . | 3.0 | .
